Assay outcomes from PubChem.
PP1 counter: PP1-alpha phosphatase inhibitors, primary screen, counter-screen for PP5 inhibitor project, biochemical, fluorescence, OMFP substrate, single point | Serine/threonine-protein phosphatase PP1-alpha catalytic subunit (Homo sapiens), P62136 | purified PP1alpha | inhibition, % at 6.7 µM | 0.9% of 320,000 active | AID 2235, 2010;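 active = inhibition above the mean inhibition of all tested compounds plus 3 SD, computed separately for each screening campaign, cut at about 15% in these data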
GSTO1 counter: inhibitors of recombinant GSTO1, primary screen, counter-screen for RBBP9 inhibitor project, biochemical, fluorescence polarization; Glutathione S-transferase omega-1 (Homo sapiens), P78417; activity-based probe fluorescence polarization; inhibition, % at 5.96 µM; 1.1% of 300,000 active; AID 1974, 2009;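 active = inhibition above the campaign mean inhibition plus 3 SD, cut at about 35% in these data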;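 also: 0% = GSTO1-1 with DMSO and 100% = wells lacking GSTO1-1 enzyme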
Apaf1 inhib: inhibitors of human Apaf-1 apoptosome, primary screen, biochemical, DEVD-Rh110 fluorescence, uHTS; Apoptotic protease-activating factor 1 (Homo sapiens), O14727; reconstituted apoptosome caspase-3 activity; inhibition, % at 20 µM; 0.71% of 330,000 active; active = inhibition of at least 40% at 20 µM;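 also: plate controls were DMSO wells for no effect and DEVD-CHO caspase inhibitor wells for full effect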
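detection = Rh110 fluorescence intensity | test system = biochemical Apaf-1 apoptosome reconstitution | also added = cytochrome c and DEVD-Rh110 substrate | schedule = 30 min plus 50 min, RT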
TDP2 inh: human TDP2 enzyme inhibitors, primary screen, biochemical, epi absorbance, recombinant enzyme; Tyrosyl-DNA phosphodiesterase 2 (Homo sapiens), O95551; T5PNP hydrolysis, p-nitrophenol absorbance 415 nm; inhibition, % at 12.8 µM; 0.34% of 370,000 active;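 active = inhibition above the mean of all tested compounds plus 3 SD, set per campaign, cut at about 25% in these data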;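 also: 0% = DMSO with enzyme and 100% = buffer with substrate but no TDP2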
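Test system: Human TDP2 enzyme | Reagent: 5 mM T5PNP | Compound dosing: 12.8 µM single point, 1% DMSO | Incubation: Enzyme reaction with compound for 2 h at 37 °C | Technique: p-Nitrophenol epi absorbance | Read-out: % inhibition relative to enzyme-containing and enzyme-free wells | Benchmarks: High control without enzyme, low control DMSO plus TDP2 | Replicates: Singlicate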
PP5 primary: PP5 phosphatase inhibitors, primary screen, biochemical, fluorescence; purified PP5c, OMFP substrate fluorescence; inhibition, % at 6.7 µM; 0.18% of 320,000 active; Serine/threonine-protein phosphatase 5 (Homo sapiens), P53041;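 active = inhibition above the campaign's mean inhibition across all tested compounds plus 3 SD, cut at about 9.5% in these data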;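 also: 0% = DMSO only and 100% = 100 µM cantharidin control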
Target sequence (P53041 whole entry, looked up): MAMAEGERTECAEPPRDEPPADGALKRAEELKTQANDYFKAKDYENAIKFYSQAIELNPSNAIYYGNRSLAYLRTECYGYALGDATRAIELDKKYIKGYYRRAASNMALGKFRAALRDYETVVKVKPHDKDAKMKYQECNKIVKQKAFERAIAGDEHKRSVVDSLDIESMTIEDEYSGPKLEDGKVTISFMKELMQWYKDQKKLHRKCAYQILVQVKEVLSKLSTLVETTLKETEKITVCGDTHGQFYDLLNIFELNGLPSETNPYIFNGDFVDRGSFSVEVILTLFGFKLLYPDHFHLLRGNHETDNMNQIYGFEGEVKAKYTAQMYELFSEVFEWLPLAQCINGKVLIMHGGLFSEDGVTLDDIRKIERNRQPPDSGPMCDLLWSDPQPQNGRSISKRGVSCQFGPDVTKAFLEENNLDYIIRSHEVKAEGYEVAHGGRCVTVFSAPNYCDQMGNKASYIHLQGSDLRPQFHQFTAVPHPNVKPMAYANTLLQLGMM
Apaf-1 inh conf2: Apaf-1 inhibitors, single-dose retest, confirmation, biochemical, fluorescence, DEVD-Rh110, 20 µM | shares compounds with Apaf1 inhib | reconstituted apoptosome, caspase-3 DEVD-Rh110 fluorescence | inhibition, % at 20 µM | 25% of 1,800 active | AID 504614, 2011;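 active = mean inhibition of at least 40% at 20 µM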;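 also: plate controls were DMSO wells for no effect and DEVD-CHO caspase inhibitor control wells for full effect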
Rh110 quench: Rh110 fluorescence interference by putative Apaf-1 inhibitors, confirmation, artefact control for Apaf-1 inhibitor project, biochemical, 20 µM; activation (fluorescence interference), % at 20 µM; shares compounds with Apaf1 inhib; quenched caspase reaction; 1,800 tested, under 10 active;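 active = signal rise of 40% or more at 20 µM, treated as a fluorescence artifact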
Apaf1 inh interf: fluorescence interference of Apaf-1 inhibitor hits, dose response, artefact control for Apaf-1 inhibitor project; AID 588538, 2011; 460 tested, under 10 active; IC50, µM; fluorescence interference counterscreen, Apaf-1 assay format; shares compounds with Apaf1 inhib; call rule not given here
* = called active by the depositor; nt = no result given. In the library only some 2.1% were active in any assay of this set; here they are far more common.

SMILES	PP1 counter	GSTO1 counter	Apaf1 inhib	TDP2 inh	PP5 primary	Apaf-1 inh conf2	Rh110 quench	others
CN(C(=O)[C@H]1O[C@@H](n2cnc3c(=O)[nH]c(N)nc32)[C@H](O)[C@@H]1O)C1CCCCC1	nt	nt	nt	7	nt	nt	nt
CC(C)(C)c1ccc(OCCOc2ccc(C(C)(C)C)cc2NC=O)c(NC=O)c1	8	-8	41*	-10	9	35	6
Cc1ccc(-c2nn3c(C)nnc3c3ccccc23)cc1S(=O)(=O)NC(C)c1ccccc1 (centres undefined)	3	-9	57*	0	3	61*	8	Apaf1 inh interf=>100
CC(=O)N(C)C1=C(O)c2ccccc2C(=O)C1=O	-5	4	40*	5	0	17	14
CCOc1ccc(N(CC(=O)Nc2c(C)n(C)n(-c3ccccc3)c2=O)S(=O)(=O)c2ccc(C(C)(C)C)cc2)cc1	nt	nt	nt	-9	nt	nt	nt
O=C(NCCN1CCCC1)c1ccccc1Cl	-1	2	5	-7	3	nt	nt
COCCCNC(=O)c1c(N)n(-c2cccc(S(N)(=O)=O)c2)c2nc3ccccc3nc12	-2	-7	43*	5	5	28	1
CCCC[C@H](C(=O)N(C)c1ccccc1)[C@@H](O)c1ccc2ccccc2c1	nt	nt	nt	-4	nt	nt	nt
Cc1ccc(-c2nnc(CSc3nnc(COc4cccc5ccccc45)n3-c3ccccc3)o2)cc1	11	-11	44*	1	6	47*	-3	Apaf1 inh interf=>100
CN(C)CCCN(C(=O)CCc1ccccc1)c1nc2ccc(Cl)cc2s1	2	1	44*	-3	2	12	10
COc1ccccc1NC(=O)c1nc[nH]c1C(=O)Nc1ccccc1OC	9	6	95*	-8	2	0	1
COC(=O)c1cccc(C23CC4(C2)[C@H](CN(CC2CCCCC2)[C@@H]4c2ccccc2)C3c2ccccc2)c1 (some centres undefined)	2	11	40*	-3	3	18	6
COc1ccc(CN2C(=O)COc3ccccc3C2c2nnnn2C2CCCCC2)cc1 (centres undefined)	nt	nt	nt	5	nt	nt	nt
O=C(N[C@H](C(=O)N1CCC[C@H]1C(=O)NCc1ccccc1)c1ccccc1)c1ccccc1	nt	nt	nt	-1	nt	nt	nt
CCN1CCN(S(=O)(=O)c2ccc(Cl)c(C(=O)N(C)Cc3cccc(Cl)c3Cl)c2)CC1	-4	-8	43*	-1	0	30	-1
CCCCCCCCCCCCN1[C@@H](CC(=O)O)c2cc(C(F)(F)F)ccc2S1(=O)=O	12	4	41*	-12	5	26	8
O=C(c1cccc(S(=O)(=O)NCc2ccccc2)c1)N1CCN(c2cccc(C(F)(F)F)c2)CC1	1	-5	44*	-7	5	40	2
CC(C)N(C(=O)[C@H]1C[C@H](CC(=O)NCCCN(C)C)C(=O)N2CCc3c([nH]c4cc(-c5ccco5)ccc34)[C@]12C)C(C)C	nt	nt	52*	-2	nt	4	2
Cc1ccc(S(=O)(=O)N2CCC(C(=O)OCC(=O)N(C)CC(=O)Nc3ccc(F)cc3)CC2)cc1C	-3	4	52*	-4	2	19	-2
O=C(c1ccc(-c2ccccc2Cl)o1)N1CCCC(C(F)(F)F)C1 (centres undefined)	-3	nt	41*	-11	0	27	3
CCN(CC)CCNC(=O)c1ccc(NC(=O)C2CC(=O)N(CCc3ccc(OC)c(OC)c3)C2)cc1 (centres undefined)	2	nt	47*	-3	0	31	0
COc1ccc(CCCNC(=O)C2Cc3c(-c4cccc(NC(C)=O)c4)ccnc3O2)cc1 (centres undefined)	nt	nt	nt	-8	nt	nt	nt
COc1ccc(CN(CCN(C)C)c2ccccn2)cc1	-3	-6	6	-3	1	nt	nt
CCOC(=O)[C@]12CCCC=C1N(Cc1ccc(OC)cc1)C(=O)[C@@H]2CC(=O)N1CCCCC1	nt	nt	nt	1	nt	nt	nt
CCc1ccccc1OCC(=O)Nc1ccc(N2CCCC2)cc1C	nt	nt	43*	-3	nt	26	4
SMILES	PP1 counter	GSTO1 counter	Apaf1 inhib	TDP2 inh	PP5 primary	Apaf-1 inh conf2	Rh110 quench	others
CC1(C)Cc2c(sc(NC(=O)COc3cccc4ccccc34)c2C#N)C(C)(C)N1	15*	2	46*	-12	-2	39	-3
COc1cccc(N/N=C/c2cccc(Br)c2O)c1	-2	13	4	3	-1	nt	nt
COc1ccc(Cl)cc1NS(=O)(=O)c1cn(C)nc1C	-1	-2	0	15	3	nt	nt
COc1ccc(CC(=O)N(C)CC(=O)Nc2ccccc2Cl)cc1S(=O)(=O)N1CCOCC1	-5	nt	59*	-6	2	33	-4
CN(C)c1cc(N/N=C/c2ccccc2C(F)(F)F)nc(N(C)C)n1	4	23	56*	22	2	51*	0	Apaf1 inh interf=>100
CC(C)COCC(CN(Cc1ccccc1)c1ccccc1)N1CCCC1 (centres undefined)	3	5	49*	-4	-1	12	16
Cc1ccc(-c2csc3ncn(CC#N)c(=O)c23)cc1	-1	18	1	10	2	nt	nt
O=C(N/N=C/c1ccc(Br)cc1)c1cc[n+](Cc2ccccc2)cc1	-3	-4	-6	-8	0	nt	nt
